Like-named read-outs stand apart in the source and are kept apart here.
Experiments:
[1] = assay type: physicochemical, mice; conditions: for Accuracy (RE, %) 25°C for 6 h / Accuracy (RE, %) Frozen for 30 days: stability in mice plasma/blood QC sample; for Accuracy (RE, %) Frozen for 30 days: −80°C; for Accuracy (RE, %) 4°C for 24 h: stability, extracted QC sample in auto-sampler
Outline: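 Blank mouse blood spiked with analytes and vitamin C, then extracted with methanol containing daidzein internal standard (0.5 μM) by 1 min vortex. Spun at 20,000 × g for 15 min and dried under air. Three replicates per QC level were held unextracted at 25°C for 6 h, at −80°C for 30 days, or extracted in the 4°C autosampler for 24 h. Analysed by UPLC-MS/MS (C18, formic acid/acetonitrile, positive MRM); accuracy as RE.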

in vivo = assay type: in vivo, A/J mice; conditions: for Tmax / AUC(0-inf) / AUC(0-t) / Cmax / half-life: male, A/J, mouse, whole blood, po; for detected in the blood: mice, oral XCHT extract 0.5 g/kg; for concentration in the PK study: A/J mice, oral XCHT 500 mg/kg, blood

| SMILES | Accuracy (RE, %) 25°C for 6 h ([1]; spiked concentration 3.9) [%] | Accuracy (RE, %) 25°C for 6 h ([1]; spiked concentration 62.5) [%] | Accuracy (RE, %) 25°C for 6 h ([1]; spiked concentration 500) [%] | Accuracy (RE, %) Frozen for 30 days ([1]; spiked concentration 3.9) [%] | Accuracy (RE, %) Frozen for 30 days ([1]; spiked concentration 62.5) [%] | Accuracy (RE, %) Frozen for 30 days ([1]; spiked concentration 500) [%] | Accuracy (RE, %) 4°C for 24 h ([1]; spiked concentration 3.9) [%] | Accuracy (RE, %) 4°C for 24 h ([1]; spiked concentration 62.5) [%] | Accuracy (RE, %) 4°C for 24 h ([1]; spiked concentration 500) [%] | AUC(0-inf) (in vivo; 500 mg/kg) [µM·h] | AUC(0-t) (in vivo; 500 mg/kg) [µM·h] | Cmax (in vivo; 500 mg/kg) [nM] | half-life (in vivo; 500 mg/kg) [h] | detected in the blood (in vivo) | other results |
| --- | --- | --- | --- | --- | --- | --- | --- | --- | --- | --- | --- | --- | --- | --- | --- |
| CCCCC[C@H](O)CC(=O)CCc1ccc(O)c(OC)c1 [(6)-Gingerol, 6-gingernol] | 2.8 | −2.3 | −1.0 | 4.4 | −12.1 | 1.2 | 2.6 | −8.4 | 2 | – | – | – | – | – | – |
| O=c1cc(-c2ccccc2)oc2cc(O)c(O)c(O)c12 [Baicalein, baicalein] | 10.3 | 9.9 | 0.7 | −11.4 | −14.5 | 9 | 12.3 | −14 | 13.1 | 0.119 ± 0.0338 | 0.0854 ± 0.026 | 32.7 ± 15 | 6.85 ± 4.32 | detected | Tmax (in vivo; 0.5 g/kg): 0.083 h; Tmax (in vivo; 500 mg/kg): 0.083 h |
| O=C(O)[C@H]1O[C@@H](Oc2cc3oc(-c4ccccc4)cc(=O)c3c(O)c2O)[C@H](O)[C@@H](O)[C@@H]1O [Baicalin, baicalin] | −5.7 | −5.3 | 1.1 | 6.7 | 14.1 | 4.9 | 3.8 | 14.8 | 5.2 | 9.71 ± 0.709 | 8.96 ± 2.08 | 787 ± 123 | 3.11 ± 0.95 | detected | Tmax (in vivo; 0.5 g/kg): 2.13 ± 1.18 h; Tmax (in vivo; 500 mg/kg): 2.57 h |
| COc1ccc(-c2coc3cc(O)ccc3c2=O)cc1 [Formononetin, formononetin] | 8.0 | 11.8 | −10.9 | 13.5 | 13 | 4.9 | −8.9 | 13.6 | 5 | – | – | – | – | – | – |
| CC1(C)[C@@H](O)CC[C@]2(C)[C@H]3C(=O)C=C4[C@@H]5C[C@@](C)(C(=O)O)CC[C@]5(C)CC[C@@]4(C)[C@]3(C)CC[C@@H]12 [GA, glycyrrhetinic acid] | 2.1 | 1.6 | 8.1 | 6.9 | 14.0 | 13.5 | 5.4 | 12 | 14.6 | 3.3 ± 1.18 | 3.3 ± 1.18 | 263 ± 87.3 | 4.77 ± 1.93 | – | Cmax (in vivo; 0.5 g/kg): 263 ± 87.3 nM; Tmax (in vivo; 0.5 g/kg): 7.25 ± 5.5 h |
| O=C1C[C@@H](c2ccc(O[C@@H]3O[C@H](CO)[C@@H](O)[C@H](O)[C@H]3O)cc2)Oc2cc(O)ccc21 [Liquiritin] | – | 5.5 | 12.7 | – | 13.8 | 10.9 | – | 15 | 12.8 | 0.137 ± 0.0417 | 0.137 ± 0.0417 | 48.7 ± 38.2 | 9.33 ± 3.42 | detected | Accuracy (RE, %) 25°C for 6 h ([1]; spiked concentration 0.488): 7.3%; Accuracy (RE, %) Frozen for 30 days ([1]; spiked concentration 0.488): 13.9%; Accuracy (RE, %) 4°C for 24 h ([1]; spiked concentration 0.488): 14.4% |
| CC(C)=CCC[C@](C)(O[C@@H]1O[C@H](CO)[C@@H](O)[C@H](O)[C@H]1O)[C@H]1CC[C@]2(C)[C@@H]1[C@H](O)C[C@@H]1[C@@]3(C)CC[C@H](O[C@@H]4O[C@H](CO)[C@@H](O)[C@H](O)[C@H]4O[C@@H]4O[C@H](CO)[C@@H](O)[C@H](O)[C@H]4O)C(C)(C)[C@@H]3CC[C@]12C [Rd, Ginsenoside Rd] | – | −3.7 | −7.1 | – | 11.4 | 12.2 | – | 12.8 | 12.3 | – | – | – | – | – | Accuracy (RE, %) 25°C for 6 h ([1]; spiked concentration 0.488): 13.3%; Accuracy (RE, %) Frozen for 30 days ([1]; spiked concentration 0.488): 11.6%; Accuracy (RE, %) 4°C for 24 h ([1]; spiked concentration 0.488): −4%; concentration in the PK study (in vivo; time 360 min): 5.07±6.67; concentration in the PK study (in vivo; time 720 min): 6.23±7.96; concentration in the PK study (in vivo; time 1440 min): 5.20±7.64 |
| CC(C)=CCC[C@](C)(O[C@@H]1O[C@H](CO)[C@@H](O)[C@H](O)[C@H]1O)[C@H]1CC[C@]2(C)[C@@H]1[C@H](O)C[C@@H]1[C@@]3(C)CC[C@H](O)C(C)(C)[C@@H]3[C@@H](O[C@@H]3O[C@H](CO)[C@@H](O)[C@H](O)[C@H]3O[C@@H]3O[C@@H](C)[C@H](O)[C@@H](O)[C@H]3O)C[C@]12C [Re, ginsenoside Re] | 10.1 | 8.8 | −0.3 | 10.4 | 9.7 | 8.9 | −5.4 | 13.76 | 9.7 | 0.045 ± 0.0289 | 0.0423 ± 0.0265 | 50.2 ± 40.1 | 2.72 ± 2.15 | detected | Tmax (in vivo; 500 mg/kg): 0.25 h |
| O=c1c(O)c(-c2ccc(O)c(O)c2)oc2cc(O)cc(O)c12 [quercetin, quecertin] | −4.8 | −12.9 | 10.1 | −2.6 | 4.8 | 14.7 | −1.3 | 5.12 | 14.72 | – | – | – | – | – | – |
| C[C@@H]1O[C@@H](OC[C@H]2O[C@@H](Oc3c(-c4ccc(O)c(O)c4)oc4cc(O)cc(O)c4c3=O)[C@H](O)[C@@H](O)[C@@H]2O)[C@H](O)[C@H](O)[C@H]1O [rutin] | – | – | – | – | – | – | – | – | – | – | – | – | – | – | Accuracy (RE, %) 25°C for 6 h ([1]; spiked concentration 0.049): 13.2%; Accuracy (RE, %) 25°C for 6 h ([1]; spiked concentration 6.25): 3.1%; Accuracy (RE, %) 25°C for 6 h ([1]; spiked concentration 50): 6.3%; Accuracy (RE, %) Frozen for 30 days ([1]; spiked concentration 0.049): 8.3%; Accuracy (RE, %) Frozen for 30 days ([1]; spiked concentration 6.25): 8.5%; Accuracy (RE, %) Frozen for 30 days ([1]; spiked concentration 50): 7.9%; Accuracy (RE, %) 4°C for 24 h ([1]; spiked concentration 0.049): 9.3%; Accuracy (RE, %) 4°C for 24 h ([1]; spiked concentration 6.25): 12.7%; Accuracy (RE, %) 4°C for 24 h ([1]; spiked concentration 50): 12.1% |
| COc1cc(CCC(C)=O)ccc1O [zingerone] | 7.5 | −8.6 | −14.6 | −5.9 | −0.9 | 12.7 | 4.6 | −1 | 11.4 | – | – | – | – | – | – |

Reference: paper PMC4608253 (Journal of chromatography. B, Analytical technologies in …, 2015)
